In PubChem BioAssay AID624163 (Southern Research Specialized Biocontainment Screening …, 2012):
The source made the active and inactive calls.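 The calls were made as follows: active = inhibition of 30% or more at any tested concentration; inactive = the rest.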

Molecular target: Aminopeptidase N (Plasmodium falciparum (isolate 3D7)) (UniProt O96935)
Experiment: PFM1AAP inhibitors, dose response, biochemical, QFRET, fluorogenic H-Leu-NHMec substrate, set 3 (AID 624163)
Settings: purified rPFM1AAP, H-Leu-NHMec fluorogenic substrate cleavage; for inhibition: at 100 µM (top of the series)
How it was run: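 test system = purified recombinant Plasmodium falciparum M1 alanyl aminopeptidase (rPfM1AAP) | quantity = enzyme 5 µg/mL | also added = fluorogenic substrate H-Leu-NHMec at 0.1 mM final | timing = 90 min reaction, room temperature | signal = fluorescence ex 370/em 460 nm | read-out basis = % inhibition and IC50 from 4-parameter fit | control set = wells without enzyme as background control | repeats = triplicate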

Sequence of Aminopeptidase N (Plasmodium falciparum (isolate 3D7)) (O96935 whole entry, looked up): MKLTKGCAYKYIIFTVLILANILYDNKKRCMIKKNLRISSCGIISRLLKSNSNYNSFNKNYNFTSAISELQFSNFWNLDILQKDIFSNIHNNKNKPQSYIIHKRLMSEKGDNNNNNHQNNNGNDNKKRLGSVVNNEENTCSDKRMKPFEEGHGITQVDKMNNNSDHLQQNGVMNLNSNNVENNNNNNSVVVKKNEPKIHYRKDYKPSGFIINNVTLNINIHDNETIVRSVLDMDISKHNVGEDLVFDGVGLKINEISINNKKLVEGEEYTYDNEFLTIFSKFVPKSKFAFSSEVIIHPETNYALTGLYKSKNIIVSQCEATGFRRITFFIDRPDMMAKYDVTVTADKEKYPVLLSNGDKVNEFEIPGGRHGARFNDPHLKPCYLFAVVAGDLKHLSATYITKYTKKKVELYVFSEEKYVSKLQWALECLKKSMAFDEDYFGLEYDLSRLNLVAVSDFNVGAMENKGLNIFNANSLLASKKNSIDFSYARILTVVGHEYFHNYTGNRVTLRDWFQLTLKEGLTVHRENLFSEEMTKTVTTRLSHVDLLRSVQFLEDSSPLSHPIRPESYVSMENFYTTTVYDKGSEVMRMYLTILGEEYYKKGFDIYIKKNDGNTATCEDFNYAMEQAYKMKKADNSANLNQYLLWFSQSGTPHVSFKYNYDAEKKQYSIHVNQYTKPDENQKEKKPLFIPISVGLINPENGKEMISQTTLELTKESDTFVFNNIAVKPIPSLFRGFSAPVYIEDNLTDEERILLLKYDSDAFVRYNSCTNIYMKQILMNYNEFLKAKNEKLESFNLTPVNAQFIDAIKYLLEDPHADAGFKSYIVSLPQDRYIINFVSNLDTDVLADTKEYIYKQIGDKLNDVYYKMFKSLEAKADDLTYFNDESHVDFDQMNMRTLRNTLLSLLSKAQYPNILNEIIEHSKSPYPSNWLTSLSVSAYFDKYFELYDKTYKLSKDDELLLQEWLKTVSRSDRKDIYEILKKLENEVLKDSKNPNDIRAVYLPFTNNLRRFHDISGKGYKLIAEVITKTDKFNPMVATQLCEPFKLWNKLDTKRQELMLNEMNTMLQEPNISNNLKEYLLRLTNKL

O=C(NCCc1ccc2c(c1)OCO2)C1CCN(S(=O)(=O)c2sccc2Br)CC1
inhibition: inactive

O=C(NCc1ccc2c(c1)OCO2)C1CCN(S(=O)(=O)c2ccc(Br)cc2)CC1
IC50: 7.44 µM

O=C(NCCc1ccc2c(c1)OCO2)C1CCN(S(=O)(=O)c2ccc(Cl)s2)CC1
inhibition: inactive

O=C(NCCc1ccc2c(c1)OCO2)C1CCN(S(=O)(=O)c2ccc(Br)cc2)CC1
inhibition: inactive

O=C(NCc1ccccc1F)C1CCN(S(=O)(=O)c2ccc(Br)s2)CC1
IC50: 2.53 µM

O=C(NCc1cccc(F)c1)C1CCN(S(=O)(=O)c2ccc(Br)s2)CC1
IC50: 2.18 µM

O=C(Nc1ccc2c(c1)OCO2)C1CCN(S(=O)(=O)c2cc(Br)c(Br)s2)CC1
inhibition: inactive

O=C(NCc1cccc(F)c1)C1CCN(S(=O)(=O)c2ccc(Cl)s2)CC1
IC50: 3.98 µM

O=C(Nc1ccc2c(c1)OCO2)C1CCN(S(=O)(=O)c2ccc(Cl)s2)CC1
inhibition: inactive

O=C(NCc1ccc(F)cc1)C1CCN(S(=O)(=O)c2cc(Br)c(Br)s2)CC1
inhibition: inactive

O=C(NCc1ccc(F)cc1)C1CCN(S(=O)(=O)c2ccc(Br)cc2)CC1
IC50: 28 µM

O=C(NCc1ccc(F)cc1)C1CCN(S(=O)(=O)c2ccc(Cl)s2)CC1
IC50: 6.48 µM

O=C(NCc1cccc(F)c1)C1CCN(S(=O)(=O)c2cc(Br)c(Br)s2)CC1
inhibition: inactive

O=C(NCc1cccc(F)c1)C1CCN(S(=O)(=O)c2sccc2Br)CC1
IC50: 29.8 µM

O=C(Nc1ccc2c(c1)OCO2)C1CCN(S(=O)(=O)c2ccc(Br)s2)CC1
inhibition: inactive

O=C(NCc1ccccc1F)C1CCN(S(=O)(=O)c2ccc(Br)cc2)CC1
IC50: 12.7 µM

O=C(NCc1ccc(F)cc1)C1CCN(S(=O)(=O)c2ccc(Br)s2)CC1
IC50: 3.95 µM

O=C(NCc1ccc2c(c1)OCO2)C1CCN(S(=O)(=O)c2ccc(Cl)s2)CC1
IC50: 2.83 µM

O=C(NCc1ccccc1F)C1CCN(S(=O)(=O)c2ccc(Cl)s2)CC1
IC50: 3.97 µM

O=C(NCc1ccc2c(c1)OCO2)C1CCN(S(=O)(=O)c2sccc2Br)CC1
IC50: 34.3 µM

O=C(NCc1ccc2c(c1)OCO2)C1CCN(S(=O)(=O)c2ccc(Br)s2)CC1
IC50: 1.22 µM

O=C(NCc1cccc(F)c1)C1CCN(S(=O)(=O)c2ccc(Br)cc2)CC1
IC50: 11.2 µM

O=C(Nc1ccc2c(c1)OCO2)C1CCN(S(=O)(=O)c2sccc2Br)CC1
inhibition: inactive

O=C(NCc1ccc(F)cc1)C1CCN(S(=O)(=O)c2sccc2Br)CC1
IC50: 69.2 µM

O=C(NCCc1ccc2c(c1)OCO2)C1CCN(S(=O)(=O)c2cc(Br)c(Br)s2)CC1
inhibition: inactive

O=C(Nc1ccc2c(c1)OCO2)C1CCN(S(=O)(=O)c2ccc(Br)cc2)CC1
inhibition: inactive

O=C(NCCc1ccc2c(c1)OCO2)C1CCN(S(=O)(=O)c2ccc(Br)s2)CC1
inhibition: inactive

O=C(NCc1ccc2c(c1)OCO2)C1CCN(S(=O)(=O)c2cc(Br)c(Br)s2)CC1
inhibition: inactive

O=C(NCc1ccccc1F)C1CCN(S(=O)(=O)c2cc(Br)c(Br)s2)CC1
inhibition: inactive

O=C(NCc1ccccc1F)C1CCN(S(=O)(=O)c2sccc2Br)CC1
IC50: 33.7 µM
